Results published in PMC9082424 (RSC Advances, 2018).

Columns and labels:
α-glucosidase [1] = biological target: T1, α-glucosidase (Saccharomyces cerevisiae, UniProt P53341); test: α-Glucosidase inhibitory assay in vitro; type: biochemical; settings: for α-Glucosidase inhibitory activity (in words): up to the highest tested concentration
α-glucosidase [2] = biological target: T1, α-glucosidase; test: Steady-state kinetic analysis of α-glucosidase inhibition; type: biochemical
Outline: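 Yeast α-glucosidase (final 0.025 U mL−1, in 75 mM phosphate buffer pH 7.4) premixed with test compound at several concentrations for 10 min at 37 °C. 4-NPGP (50–200 μM) added to start the reaction. 4-Nitrophenol followed at 405 nm every 30 s for 10 min, with initial velocity taken as ΔA per min. Analysed by Lineweaver–Burk plots. Ki came from secondary plots of slopes, and Ki′ from secondary plots of apparent 1/Vmax, against inhibitor concentration. Three independent experiments.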

T1 sequence (P53341 whole entry): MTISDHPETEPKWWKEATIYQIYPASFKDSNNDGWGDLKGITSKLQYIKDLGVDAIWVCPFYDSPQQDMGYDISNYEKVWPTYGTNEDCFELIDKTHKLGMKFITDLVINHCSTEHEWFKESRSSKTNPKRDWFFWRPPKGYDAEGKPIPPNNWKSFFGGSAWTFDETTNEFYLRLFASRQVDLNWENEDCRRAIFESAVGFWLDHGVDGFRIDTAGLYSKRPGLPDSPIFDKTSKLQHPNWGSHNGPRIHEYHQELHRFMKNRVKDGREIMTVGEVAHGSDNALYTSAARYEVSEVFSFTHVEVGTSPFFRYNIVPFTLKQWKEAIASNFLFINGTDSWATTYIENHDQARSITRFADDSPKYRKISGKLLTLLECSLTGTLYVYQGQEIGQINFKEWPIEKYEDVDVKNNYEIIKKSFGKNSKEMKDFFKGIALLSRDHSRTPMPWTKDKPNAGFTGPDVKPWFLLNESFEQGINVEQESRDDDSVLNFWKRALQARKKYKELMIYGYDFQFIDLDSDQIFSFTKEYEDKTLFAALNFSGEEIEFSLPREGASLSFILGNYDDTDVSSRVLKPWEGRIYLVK

IC50 (α-glucosidase [1])	α-Glucosidase inhibitory activity (in words) (α-glucosidase [1])	Ki (α-glucosidase [2])	Inhibition mode (α-glucosidase [2]; with respect to substrate 4-NPGP (50–200 μM))	Compound
> 100 µM	–	–	–	O=C(O)/C=C/c1ccc(O)c(O)c1 [CA, caffeic acid]
> 100 µM	–	–	–	C[C@H]1COC2=C1C(=O)C(=O)c1c2ccc2c1CCCC2(C)C [CTS, cryptotanshinone]
> 100 µM	weak inhibitory effect	–	–	O=C(/C=C/c1ccc(O)c2c1[C@H](C(=O)O)[C@@H](c1ccc(O)c(O)c1)O2)O[C@H](Cc1ccc(O)c(O)c1)C(=O)O [LA, lithospermic acid]
> 100 µM	–	–	–	CC(C)C1=Cc2ccc3c(c2C(=O)C1=O)CCCC3(C)C [MT, miltirone]
> 200 µM	–	–	–	O=C(/C=C/c1ccc(O)c(O)c1)O[C@H](Cc1ccc(O)c(O)c1)C(=O)O [RA, rosmarinic acid]
19.3 ± 0.89 µM	–	21.2 µM	competitive inhibition	O=C(/C=C/c1ccc(O)c(O)c1/C=C/c1ccc(O)c(O)c1)O[C@H](Cc1ccc(O)c(O)c1)C(=O)O [SAA, salvianolic acid A]
> 100 µM	–	–	–	Cc1coc2c1C(=O)C(=O)c1c-2ccc2c1CCCC2(C)C [TS-IIA, tanshinone IIA]
> 100 µM	weak inhibitory activity	–	–	Cc1coc2c1C(=O)C(=O)c1c-2ccc2c1CCCC2(C)CO (stereo not shown) [TS-IIB, tanshinone IIB]
–	weak inhibitory activity	–	–	C[C@H]1[C@H](C)CC[C@]2(C(=O)O)CC[C@]3(C)C(=CC[C@@H]4[C@@]5(C)CC[C@H](O)C(C)(C)[C@@H]5CC[C@]43C)[C@H]12 [UA, ursolic acid]
